In ChEMBL document CHEMBL4033712, “Synthesis and biological evaluation of new C-12(α/β)-(N-) sulfamoyl-phenylamino-14-deoxy-andrographolide derivatives as potent anti-cancer agents” (Bioorg Med Chem Lett, 2017):

Legend:
Assay type in all cases: functional
OVCAR-4 = test: Anticancer activity against human OVCAR4 cells assessed as cell growth at 10 uM after 48 hrs by sulforhodamine B assay relative to control; settings: OVCAR-4, 48 h, read-out: Activity
Method in brief: (§1)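 Single-dose NCI-60 panel screen: compound added at 10 µM and the culture incubated 48 h. The end point was read by protein staining with sulforhodamine B. The value is percent growth of treated cells relative to untreated control cells, reported as a mean graph across the panel.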

OVCAR-8 = test: Anticancer activity against human OVCAR8 cells assessed as cell growth at 10 uM after 48 hrs by sulforhodamine B assay relative to control; settings: OVCAR-8, 48 h, read-out: Activity; method in brief: as §1
NCI/ADR-RES = test: Anticancer activity against human NCI/ADR-RES cells assessed as cell growth at 10 uM after 48 hrs by sulforhodamine B assay relative to control; settings: read-out: Activity; method in brief: as §1
786-0 = test: Anticancer activity against human 786-0 cells assessed as cell growth at 10 uM after 48 hrs by sulforhodamine B assay relative to control; settings: 786-0, 48 h, read-out: Activity; method in brief: as §1
MDA-MB-468 = test: Anticancer activity against human MDA-MB-468 cells assessed as cell growth at 10 uM after 48 hrs by sulforhodamine B assay relative to control; settings: MDA-MB-468, 48 h, read-out: Activity; method in brief: as §1
UACC-257 = test: Anticancer activity against human UACC257 cells assessed as cell growth at 10 uM after 48 hrs by sulforhodamine B assay relative to control; settings: UACC-257, 48 h, read-out: Activity
Method in brief: (§2)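 NCI-60 single-dose screen: compound added at 10 µM, cultures incubated 48 h. End point by sulforhodamine B protein-binding dye. Value reported as percent growth of treated cells relative to untreated control cells.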

SF-268 = test: Anticancer activity against human SF268 cells assessed as cell growth at 10 uM after 48 hrs by sulforhodamine B assay relative to control; settings: SF-268, 48 h, read-out: Activity; method in brief: as §1
NCI-H23 = test: Anticancer activity against human NCI-H23 cells assessed as cell growth at 10 uM after 48 hrs by sulforhodamine B assay relative to control; settings: NCI-H23, 48 h, read-out: Activity; method in brief: as §1
IGROV-1 = test: Anticancer activity against human IGROV1 cells assessed as cell growth at 10 uM after 48 hrs by sulforhodamine B assay relative to control; settings: IGROV-1, 48 h, read-out: Activity; method in brief: as §1
CAKI-1 = test: Anticancer activity against human Caki1 cells assessed as cell growth at 10 uM after 48 hrs by sulforhodamine B assay relative to control; settings: CAKI-1, 48 h, read-out: Activity; method in brief: as §1
Hs-578T = test: Anticancer activity against human Hs 578T cells assessed as cell growth at 10 uM after 48 hrs by sulforhodamine B assay relative to control; settings: read-out: Activity; method in brief: as §1
NCI-H460 = test: Anticancer activity against human NCI-H460 cells assessed as cell growth at 10 uM after 48 hrs by sulforhodamine B assay relative to control; settings: NCI-H460, 48 h, read-out: Activity; method in brief: as §1
BT-549 = test: Anticancer activity against human BT549 cells assessed as cell growth at 10 uM after 48 hrs by sulforhodamine B assay relative to control; settings: BT-549, 48 h, read-out: Activity; method in brief: as §1
SN12C = test: Anticancer activity against human SN12C cells assessed as cell growth at 10 uM after 48 hrs by sulforhodamine B assay relative to control; settings: read-out: Activity; method in brief: as §1
UO-31 = test: Anticancer activity against human UO31 cells assessed as cell growth at 10 uM after 48 hrs by sulforhodamine B assay relative to control; settings: UO-31, 48 h, read-out: Activity; method in brief: as §2
SW-620 = test: Anticancer activity against human SW620 cells assessed as cell growth at 10 uM after 48 hrs by sulforhodamine B assay relative to control; settings: SW-620, 48 h, read-out: Activity; method in brief: as §2
A549 = test: Anticancer activity against human A549/ATCC cells assessed as cell growth at 10 uM after 48 hrs by sulforhodamine B assay relative to control; settings: A549, 48 h, read-out: Activity; method in brief: as §1
TK-10 = test: Anticancer activity against human TK10 cells assessed as cell growth at 10 uM after 48 hrs by sulforhodamine B assay relative to control; settings: TK-10, 48 h, read-out: Activity; method in brief: as §2
NCI-H322M = test: Anticancer activity against human NCI-H322M cells assessed as cell growth at 10 uM after 48 hrs by sulforhodamine B assay relative to control; settings: read-out: Activity; method in brief: as §1
T47D = test: Anticancer activity against human T47D cells assessed as cell growth at 10 uM after 48 hrs by sulforhodamine B assay relative to control; settings: read-out: Activity; method in brief: as §2
CCRF-CEM = test: Anticancer activity against human CCRF-CEM cells assessed as cell growth at 10 uM after 48 hrs by sulforhodamine B assay relative to control; settings: read-out: Activity; method in brief: as §1
SF-295 = test: Anticancer activity against human SF295 cells assessed as cell growth at 10 uM after 48 hrs by sulforhodamine B assay relative to control; settings: SF-295, 48 h, read-out: Activity; method in brief: as §1
UACC-62 = test: Anticancer activity against human UACC62 cells assessed as cell growth at 10 uM after 48 hrs by sulforhodamine B assay relative to control; settings: UACC-62, 48 h, read-out: Activity; method in brief: as §2
ACHN = test: Anticancer activity against human ACHN cells assessed as cell growth at 10 uM after 48 hrs by sulforhodamine B assay relative to control; settings: read-out: Activity; method in brief: as §1
M14 = test: Anticancer activity against human M14 cells assessed as cell growth at 10 uM after 48 hrs by sulforhodamine B assay relative to control; settings: M14, 48 h, read-out: Activity; method in brief: as §1
OVCAR-3 = test: Anticancer activity against human OVCAR3 cells assessed as cell growth at 10 uM after 48 hrs by sulforhodamine B assay relative to control; settings: OVCAR-3, 48 h, read-out: Activity; method in brief: as §1
NCI-H522 = test: Anticancer activity against human NCI-H522 cells assessed as cell growth at 10 uM after 48 hrs by sulforhodamine B assay relative to control; settings: NCI-H522, 48 h, read-out: Activity; method in brief: as §1
RPMI-8226 = test: Anticancer activity against human RPMI8226 cells assessed as cell growth at 10 uM after 48 hrs by sulforhodamine B assay relative to control; settings: RPMI-8226, 48 h, read-out: Activity; method in brief: as §1
HT-29 = test: Anticancer activity against human HT-29 cells assessed as cell growth at 10 uM after 48 hrs by sulforhodamine B assay relative to control; settings: HT-29, 48 h, read-out: Activity; method in brief: as §1
SK-MEL-2 = test: Anticancer activity against human SK-MEL-2 cells assessed as cell growth at 10 uM after 48 hrs by sulforhodamine B assay relative to control; settings: SK-MEL-2, 48 h, read-out: Activity; method in brief: as §1
HL-60(TB) = test: Anticancer activity against human HL-60(TB) cells assessed as cell growth at 10 uM after 48 hrs by sulforhodamine B assay relative to control; settings: HL-60, 48 h, read-out: Activity
Method in brief: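 NCI-60 human tumour panel single-dose screen: cells exposed to 10 µM compound for 48 h. Growth end point read with sulforhodamine B protein-binding dye. Expressed as percent growth of treated cells versus untreated control cells.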

`C=C1CC[C@@H]2[C@](C)(COC(C)=O)[C@H](OC(C)=O)CC[C@@]2(C)[C@H]1CC(Nc1ccc(S(=O)(=O)Nc2nccs2)cc1)C1=CCOC1=O` (some centres not stated) gave a growth at 10 µM (OVCAR-4) of 38%, a growth at 10 µM (OVCAR-8) of 4.39% and a growth at 10 µM (NCI/ADR-RES) of 9.2%. The growth at 10 µM (786-0) was 6.27%, the growth at 10 µM (MDA-MB-468) was -59.9% and the growth at 10 µM (UACC-257) was 22.4%. For the same molecule, the growth at 10 µM (SF-268) was 21.3%, the growth at 10 µM (NCI-H23) was 38.1% and the growth at 10 µM (IGROV-1) was 12.6%. For the same molecule, the growth at 10 µM (CAKI-1) was 55.9%, the growth at 10 µM (Hs-578T) was 51.9% and the growth at 10 µM (NCI-H460) was 29.5%. For the same molecule, the growth at 10 µM (BT-549) was -23.5%, the growth at 10 µM (SN12C) was 15.6% and the growth at 10 µM (UO-31) was 13.5%. For the same molecule, the growth at 10 µM (SW-620) was -72.7%, the growth at 10 µM (A549) was 43.7% and the growth at 10 µM (TK-10) was 55%. The growth at 10 µM (NCI-H322M) was 59.9%, the growth at 10 µM (T47D) was 34.6% and the growth at 10 µM (CCRF-CEM) was -27.7%. It also gave a growth at 10 µM (SF-295) of 73%, a growth at 10 µM (UACC-62) of 21.2% and a growth at 10 µM (ACHN) of -46.6%. The growth at 10 µM (M14) was 8.12%, the growth at 10 µM (OVCAR-3) was -70.2% and the growth at 10 µM (NCI-H522) was -61.9%. It also gave a growth at 10 µM (RPMI-8226) of -13.3%, a growth at 10 µM (HT-29) of -42.7% and a growth at 10 µM (SK-MEL-2) of 28.4%. For the same molecule, the growth at 10 µM (HL-60(TB)) was -20.9%.

`C=C1CC[C@@H]2[C@](C)(COC(C)=O)[C@H](OC(C)=O)CC[C@@]2(C)[C@H]1CC(Nc1ccc(S(=O)(=O)Nc2cc(C)on2)cc1)C1=CCOC1=O` (some centres not stated) was tested, and the growth at 10 µM (OVCAR-4) was 68.2%, the growth at 10 µM (OVCAR-8) was 16.1% and the growth at 10 µM (NCI/ADR-RES) was 31.6%. For the same molecule, the growth at 10 µM (786-0) was 89.8%, the growth at 10 µM (MDA-MB-468) was 3.23% and the growth at 10 µM (UACC-257) was 69%. The growth at 10 µM (SF-268) was 67.3%, the growth at 10 µM (NCI-H23) was 71% and the growth at 10 µM (IGROV-1) was 62.6%. It also gave a growth at 10 µM (CAKI-1) of 44%, a growth at 10 µM (Hs-578T) of 89.5% and a growth at 10 µM (NCI-H460) of 79.5%. The growth at 10 µM (BT-549) was 27.2%, the growth at 10 µM (SN12C) was 31.8% and the growth at 10 µM (UO-31) was 56.9%. The growth at 10 µM (SW-620) was 14.7%, the growth at 10 µM (A549) was 72.2% and the growth at 10 µM (TK-10) was 58.4%. For the same molecule, the growth at 10 µM (NCI-H322M) was 80.4%, the growth at 10 µM (T47D) was 63.6% and the growth at 10 µM (CCRF-CEM) was -19.1%. For the same molecule, the growth at 10 µM (SF-295) was 100%, the growth at 10 µM (UACC-62) was 19.8% and the growth at 10 µM (ACHN) was 19.5%. It also gave a growth at 10 µM (M14) of 29.9%, a growth at 10 µM (OVCAR-3) of 7.95% and a growth at 10 µM (NCI-H522) of -20.2%. The growth at 10 µM (RPMI-8226) was -15.2%, the growth at 10 µM (HT-29) was -11% and the growth at 10 µM (SK-MEL-2) was 63%. It also gave a growth at 10 µM (HL-60(TB)) of -2.05%.
